ROMK primary = modulates human ROMK potassium channel activity | P48048 | Tet-inducible ROMK, thallium flux fluorescence; actives lie on both sides | B-score at 10 µM | hit rate 2% among 130,000 | AID 1918;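 active = signal ratio slope over the read window, or its plate-corrected B-score, at least 3 SD from the plate mean, either direction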;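 also: B-score of the F/F0 ratio slope over 7 to 12 s after thallium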
Target sequence (P48048 whole entry, looked up): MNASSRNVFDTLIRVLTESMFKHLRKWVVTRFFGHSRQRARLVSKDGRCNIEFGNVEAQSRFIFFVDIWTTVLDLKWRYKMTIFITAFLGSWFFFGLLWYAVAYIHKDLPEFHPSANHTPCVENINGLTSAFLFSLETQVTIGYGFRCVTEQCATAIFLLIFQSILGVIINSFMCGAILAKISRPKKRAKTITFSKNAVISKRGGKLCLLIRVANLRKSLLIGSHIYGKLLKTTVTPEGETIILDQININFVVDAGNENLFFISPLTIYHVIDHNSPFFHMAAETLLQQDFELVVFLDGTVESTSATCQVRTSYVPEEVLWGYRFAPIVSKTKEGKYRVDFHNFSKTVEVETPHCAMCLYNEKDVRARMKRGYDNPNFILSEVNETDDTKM
Autophagy mod = autophagy modulation, high-content screen; hit rate 0.98% among 190,000; AID 463193; MEF GFP-LC3 puncta imaging; test concentration mostly 10 µM; calls only at 10 µM (by protocol);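 active = percentage of spot-positive cells more than 3 SD above its plate mean, without a fluorescence outlier flag or 80% toxicity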
DTT redox prof = compounds producing H2O2 with reducing agent – biochemical, NIH compound library profiling, artefact control for MLSCN library redox annotation, primary screen; DTT-dependent redox cycling H2O2, phenol red/HRP absorbance; 100% = 100 µM peroxide control, 0% = buffer; activation, % at 10 µM; hit rate 0.03% among 200,000;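 active = activation of at least 50% relative to the plate's high and low controls in the primary single-dose screen; inactive = activation below 50%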;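 also: compound incubated with DTT at 0.8 mM final as the reducing agent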
Dynein transport = blocks dynein driven cargo transport along microtubules; AID 1381; z-score, hits read low; 3617.4 mouse cells, GR-EGFP nuclear translocation imaging; test concentration mostly 20 µM; stimulated with dexamethasone, 1 µM; active compounds read low; hit rate 0.47% among 220,000;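 active = plate z-score of nuclear minus cytoplasmic receptor signal below a set negative limit, without overly bright fluorescence or cell loss, cut at about -3.5 in these data, passing the limit was not always enough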;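 also: z-score of nuclear minus cytoplasmic ring GR-EGFP intensity difference per well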
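Buffer or medium: tet-free, stripped-serum medium; reagent: dexamethasone at 1.0 µM final, 30 min; incubation: 48 h induction, 1 h compound, 30 min dex at 37 °C; measured by: formaldehyde fixation, Hoechst nuclear stain, 10x automated fluorescence imaging; read-out: nuclear-to-cytoplasmic GR-EGFP distribution per well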
KCC2 mod = modulates chloride dependent transport by human KCC2; Q9H2X9; KCC2 cells, thallium flux FluoZin-2 fluorescence; B-score of Tl+ flux slope (higher = more flux/activation; lower = inhibition) at 10 µM; hit rate 2.2% among 190,000;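 active = thallium flux slope and its plate-corrected score both differing from the plate sample mean at a set confidence after two filtering rounds, in either direction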;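 also: slope of fluorescence scaled to starting intensity during 10 to 20 s after thallium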
ROMK hit retest = retested hit modulating human ROMK potassium channel. hit rate 54% among 3,000. normalized thallium flux (F/F0 slope) at 10 µM. AID 1917. shares compounds with ROMK primary. ROMK thallium flux, fluorescence ratio; active compounds read low;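 active = Flux at 10 µM at least 3 SD below or above vehicle control mean in one or both replicates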
A number is an active result; n = inactive; x = not tested or not shown; + = active, no number. Sampled rows, rich in hits. Any-hit rate of the full collection: about 4.1%.

SMILES	ROMK primary	Autophagy mod	DTT redox prof	Dynein transport	KCC2 mod	ROMK hit retest
CC(=O)NNC(=O)CN1C(=O)CN=C(c2ccccc2)c2cc(Br)ccc21	n	n	n	n	x	x
c1ccc(NC2=NCCS2)cc1	n	x	x	n	n	x
Cc1ccc(OP(N)(=O)Oc2ccc(C)cc2)cc1	n	n	n	n	n	x
Oc1c(Br)cc(Br)cc1CN1CCN(Cc2ccccc2)CC1	x	n	n	n	n	x
CC(=O)N1N=C(c2cccnc2)OC1c1ccccc1Cl (centres undefined)	n	x	x	n	n	x
Cc1ccc(OCC(=O)N2CCN(CC3CC4C=CC3C4)CC2)cc1 (centres undefined)	-2.11	n	n	n	x	0.0665
O=C(COc1ccccc1)N1CCN(CC2CC3C=CC2C3)CC1 (centres undefined)	x	n	n	n	n	x
COc1ccccc1OP(=O)(Nc1cccnc1)Oc1ccccc1OC	x	+	n	n	n	0.062
CCCCC1(CCCC)C(=O)NC(=Nc2cccc(C)c2)NC1=O	x	n	n	n	n	0.052
Cc1cccn2c(=O)c3cc(C(=O)N4CCC5(CC4)OCCO5)n(C)c3nc12	5.35	n	n	n	x	n
CC1CC(OC(=O)c2ccccc2)(c2ccccc2)C(C)CN1C (centres undefined)	x	x	x	n	n	n
O=c1cccc2n1CC1CC2CN(S(=O)(=O)c2ccc(F)cc2)C1 (centres undefined)	n	n	n	n	n	x
COc1cc2c(cc1OC)[C@@H]1C(=O)c3ccc4c(c3O[C@@H]1CO2)C[C@H](C(C)C)O4	x	x	x	n	n	0.0639

Assay outcomes as filed in PubChem.
